Experimental data: ChEMBL document CHEMBL2150987, “Synthesis and evaluation of novel 1,3,4-oxadiazole derivatives of marine bromopyrrole alkaloids as antimicrobial agent” (2012)
Values after ≈ are worked out from the molar mass of the structure shown.

Columns and labels:
Format in all cases: functional
Klebsiella pneumoniae = experiment: Antibacterial activity against Klebsiella pneumoniae after 24 hrs by broth dilution method
Method in brief: (§1)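 Nutrient broth containing logarithmic twofold serial dilutions of compound, inoculated with about 5 × 10⁵ CFU/mL of actively dividing bacteria, incubated 24 h at 37 °C. Growth was read visually and spectrophotometrically. MIC was the lowest concentration (highest dilution) that arrested growth. Ciprofloxacin served as standard.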

Candida albicans = experiment: Antifungal activity against Candida albicans after 48 hrs by […]
Staphylococcus aureus = experiment: Antibacterial activity against Staphylococcus aureus ATCC 25923 after 24 hrs by broth dilution method; conditions: ATCC 25923, 24 h; method in brief: as §1
Pseudomonas aeruginosa = experiment: Antibacterial activity against Pseudomonas aeruginosa ATCC 27853 after 24 hrs by broth dilution method; conditions: ATCC 27853, 24 h; method in brief: as §1
Escherichia coli = experiment: Antibacterial activity against Escherichia coli ATCC 25922 after 24 hrs by broth dilution method; conditions: ATCC 25922, 24 h; method in brief: as §1
[1] = test system: Mycobacterium tuberculosis; experiment: Antitubercular activity against Mycobacterium tuberculosis H37Rv after 7 days by resazurin microtiter assay; conditions: 168 h

SMILES | MIC (Klebsiella pneumoniae) [µg/mL] | MIC (Candida albicans) [µg/mL] | MIC (Staphylococcus aureus) [µg/mL] | MIC (Pseudomonas aeruginosa) [µg/mL] | MIC (Escherichia coli) [µg/mL] | MIC [1] [µg/mL]
Oc1ccccc1-c1nnc(-c2cc(Br)c(Br)[nH]2)o1 | 100 (≈ 260 µM) | 6.25 (≈ 16.2 µM) | 1.56 (≈ 4.05 µM) | 12.5 (≈ 32.5 µM) | 3.12 (≈ 8.12 µM) | 36.5 (≈ 94.8 µM)
Brc1cc(-c2nnc(/C=C/c3ccccc3)o2)[nH]c1Br | 100 (≈ 253 µM) | 12.5 (≈ 31.6 µM) | 3.12 (≈ 7.91 µM) | 6.25 (≈ 15.8 µM) | 12.5 (≈ 31.6 µM) | 78.5 (≈ 199 µM)
Oc1ccc(-c2nnc(-c3cc(Br)c(Br)[nH]3)o2)cc1 | 100 (≈ 260 µM) | 12.5 (≈ 32.5 µM) | 12.5 (≈ 32.5 µM) | 6.25 (≈ 16.2 µM) | 12.5 (≈ 32.5 µM) | 25 (≈ 64.9 µM)
Fc1ccc(Cl)c(-c2nnc(-c3cc(Br)c(Br)[nH]3)o2)c1 | 100 (≈ 237 µM) | 12.5 (≈ 29.7 µM) | 1.56 (≈ 3.7 µM) | 6.25 (≈ 14.8 µM) | 1.56 (≈ 3.7 µM) | 6.5 (≈ 15.4 µM)
O=[N+]([O-])c1ccc(-c2nnc(-c3cc(Br)c(Br)[nH]3)o2)cc1 | 100 (≈ 242 µM) | 1.56 (≈ 3.77 µM) | 1.56 (≈ 3.77 µM) | 6.25 (≈ 15.1 µM) | 1.56 (≈ 3.77 µM) | 9 (≈ 21.7 µM)
Brc1cc(-c2nnc(-c3cc(Br)c(Br)[nH]3)o2)[nH]c1Br | 100 (≈ 194 µM) | 1.56 (≈ 3.02 µM) | 1.56 (≈ 3.02 µM) | 6.25 (≈ 12.1 µM) | 1.56 (≈ 3.02 µM) | 3.5 (≈ 6.79 µM)
Brc1cc(-c2nnc(-c3ccccc3)o2)[nH]c1Br | 100 (≈ 271 µM) | 12.5 (≈ 33.9 µM) | 6.25 (≈ 16.9 µM) | 6.25 (≈ 16.9 µM) | 12.5 (≈ 33.9 µM) | 98.7 (≈ 267 µM)
COc1cc(/C=C/c2nnc(-c3cc(Br)c(Br)[nH]3)o2)ccc1O | 100 (≈ 227 µM) | 12.5 (≈ 28.3 µM) | 1.56 (≈ 3.54 µM) | 12.5 (≈ 28.3 µM) | 12.5 (≈ 28.3 µM) | 112 (≈ 255 µM)
Brc1cc(-c2nnc(-c3ccncc3)o2)[nH]c1Br | 100 (≈ 270 µM) | 12.5 (≈ 33.8 µM) | 1.56 (≈ 4.22 µM) | 12.5 (≈ 33.8 µM) | 12.5 (≈ 33.8 µM) | 3.5 (≈ 9.46 µM)
Brc1cc(-c2nnc(/C=C/C3=COc4ccccc4C3)o2)[nH]c1Br | 100 (≈ 223 µM) | 12.5 (≈ 27.8 µM) | 1.56 (≈ 3.47 µM) | 12.5 (≈ 27.8 µM) | 3.12 (≈ 6.96 µM) | 2 (≈ 4.45 µM)
Sc1nnc(-c2cc(Br)c(Br)[nH]2)o1 | 100 (≈ 308 µM) | 12.5 (≈ 38.5 µM) | 12.5 (≈ 38.5 µM) | 12.5 (≈ 38.5 µM) | 12.5 (≈ 38.5 µM) | 54.5 (≈ 168 µM)
CSc1nnc(-c2cc(Br)c(Br)[nH]2)o1 | 100 (≈ 295 µM) | 12.5 (≈ 36.9 µM) | 12.5 (≈ 36.9 µM) | 25 (≈ 73.7 µM) | 12.5 (≈ 36.9 µM) | 89.5 (≈ 264 µM)
CCSc1nnc(-c2cc(Br)c(Br)[nH]2)o1 | 100 (≈ 283 µM) | 12.5 (≈ 35.4 µM) | 12.5 (≈ 35.4 µM) | 25 (≈ 70.8 µM) | 12.5 (≈ 35.4 µM) | 118 (≈ 334 µM)
Brc1cc(-c2nnc(Sc3ccccc3)o2)[nH]c1Br | 100 (≈ 249 µM) | 6.25 (≈ 15.6 µM) | 12.5 (≈ 31.2 µM) | 25 (≈ 62.3 µM) | 12.5 (≈ 31.2 µM) | 23.5 (≈ 58.6 µM)
O=C(CSc1nnc(-c2cc(Br)c(Br)[nH]2)o1)c1ccccc1 | 100 (≈ 226 µM) | 1.56 (≈ 3.52 µM) | 12.5 (≈ 28.2 µM) | 12.5 (≈ 28.2 µM) | 3.12 (≈ 7.05 µM) | 1.5 (≈ 3.39 µM)
O=C(Cc1ccccc1)c1nnc(-c2cc(Br)c(Br)[nH]2)o1 | 100 (≈ 243 µM) | 12.5 (≈ 30.4 µM) | 3.12 (≈ 7.6 µM) | 12.5 (≈ 30.4 µM) | 3.12 (≈ 7.6 µM) | 146 (≈ 355 µM)
Nc1ccc(-c2nnc(-c3cc(Br)c(Br)[nH]3)o2)cc1 | 100 (≈ 260 µM) | 12.5 (≈ 32.5 µM) | 3.12 (≈ 8.14 µM) | 6.25 (≈ 16.3 µM) | 1.56 (≈ 4.06 µM) | 16.5 (≈ 43 µM)
Clc1ccc(-c2nnc(-c3cc(Br)c(Br)[nH]3)o2)cc1 | 100 (≈ 248 µM) | 12.5 (≈ 31 µM) | 1.56 (≈ 3.87 µM) | 6.25 (≈ 15.5 µM) | 1.56 (≈ 3.87 µM) | 9.5 (≈ 23.5 µM)
COc1ccc(-c2nnc(-c3cc(Br)c(Br)[nH]3)o2)cc1 | 100 (≈ 251 µM) | 12.5 (≈ 31.3 µM) | 3.12 (≈ 7.83 µM) | 6.25 (≈ 15.7 µM) | 3.12 (≈ 7.83 µM) | 56.5 (≈ 142 µM)
Clc1ccc(-c2nnc(-c3cc(Br)c(Br)[nH]3)o2)c(Cl)c1 | 100 (≈ 228 µM) | 12.5 (≈ 28.5 µM) | 6.25 (≈ 14.3 µM) | 6.25 (≈ 14.3 µM) | 12.5 (≈ 28.5 µM) | 1.6 (≈ 3.65 µM)
C[C@@H]1[C@H](O)[C@@H](C)/C=C/C=C/C=C/C=C/C=C/C=C/C=C/[C@H](O[C@@H]2O[C@H](C)[C@@H](O)[C@H](N)[C@@H]2O)C[C@@H]2O[C@](O)(C[C@@H](O)C[C@@H](O)[C@H](O)CC[C@@H](O)C[C@@H](O)CC(=O)O[C@H]1C)C[C@H](O)[C@H]2C(=O)O [AMPHOTERICIN B] | – | 1.56 (≈ 1.69 µM) | – | – | – | –
O=C(O)c1cn(C2CC2)c2cc(N3CCNCC3)c(F)cc2c1=O [CIPROFLOXACIN] | 1.56 (≈ 4.71 µM) | – | 1.56 (≈ 4.71 µM) | 3.12 (≈ 9.43 µM) | – | –
NNC(=O)c1ccncc1 [ISONIAZID] | – | – | – | – | – | 0.4 (≈ 2.92 µM)
